In ChEMBL document CHEMBL1799926, “Applying the pro-drug approach to afford highly bioavailable antagonists of P2Y(14)” (Bioorg Med Chem Lett, 2011):

How the values were obtained:
[1] = Metabolic stability in whole blood after 1 hr
[2] = Binding affinity to chimpanzee P2Y14 receptor; design: species or system Pan troglodytes
[3] = Binding affinity to chimpanzee P2Y14 receptor in presence of 2% human serum albumin; design: species or system Pan troglodytes
[4] = Oral bioavailability in mouse at 50 mg/kg; assay type: ADME, organism-based; details: in vivo
Outline: (§1)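 Mice dosed orally at 50 mg/kg in 0.25% methocel. Plasma levels of the parent zwitterion were measured for both the parent and the ester prodrugs, giving AUC, 24 h concentration and clearance. For prodrugs, bioavailability is expressed as virtual F, based on parent-drug exposure.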

[5] = Plasma concentration in mouse at 50 mg/kg, po after 24 hrs; assay type: ADME, organism-based; design: dose 50 mg/kg, route oral
Outline: as §1

[6] = (§2) AUC in mouse at 50 mg/kg, po after 24 hrs; assay type: ADME, organism-based, Plasma; design: time < 24 hr, dose 50 mg/kg, route oral; details: plasma
Outline: as §1

[7] = Oral bioavailability in mouse at 75 mg/kg bid; assay type: ADME, organism-based; details: in vivo
[8] = Half life in mouse at 75 mg/kg, po bid; assay type: ADME, organism-based; design: dose 75 mg/kg, route oral; details: in vivo
[9] = Clearance in mouse at 75 mg/kg, po bid; assay type: ADME, organism-based; design: dose 75 mg/kg, route oral; details: in vivo
Albumin = Albumin (Homo sapiens, UniProt P02768); assay: Binding affinity to 4.5 % human serum albumin
Albumin, sequence (P02768 whole entry): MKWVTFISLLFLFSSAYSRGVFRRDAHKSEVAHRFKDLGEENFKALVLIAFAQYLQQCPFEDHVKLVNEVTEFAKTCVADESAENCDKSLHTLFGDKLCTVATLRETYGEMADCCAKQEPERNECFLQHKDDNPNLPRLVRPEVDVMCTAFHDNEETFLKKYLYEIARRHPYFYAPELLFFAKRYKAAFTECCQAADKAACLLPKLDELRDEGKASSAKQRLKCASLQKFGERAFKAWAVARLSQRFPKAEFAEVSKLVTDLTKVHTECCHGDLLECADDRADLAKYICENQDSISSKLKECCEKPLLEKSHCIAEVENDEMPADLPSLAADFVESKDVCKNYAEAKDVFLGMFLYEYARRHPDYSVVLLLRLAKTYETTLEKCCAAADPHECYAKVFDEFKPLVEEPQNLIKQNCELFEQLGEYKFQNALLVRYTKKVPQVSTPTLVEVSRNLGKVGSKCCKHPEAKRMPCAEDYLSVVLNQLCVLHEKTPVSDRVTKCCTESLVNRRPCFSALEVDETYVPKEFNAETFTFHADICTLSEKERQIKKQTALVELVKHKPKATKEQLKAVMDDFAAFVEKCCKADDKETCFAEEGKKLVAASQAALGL

Mus musculus = assay: as §2; assay type: ADME, organism-based, Plasma; design: time < 24 hr, dose 50 mg/kg, route oral; details: in vivo, 24 h
Outline: as §1

SMILES | Stability [1] | Ki [2] | Ki [3] | bioavailability [4] | concentration at 24 h [5] | further results
CN(C)CCOC(=O)c1cc(-c2ccc(C3CCNCC3)cc2)c2ccc(-c3ccc(C(F)(F)F)cc3)cc2c1 | Unstable | – | – | – | – | –
O=C(O)c1cc(-c2ccc([C@@H](O)C(F)F)cc2)c2ccc(-c3ccc(C(F)(F)F)cc3)cc2c1 | – | 4 nM | 1290 nM | – | – | bioavailability [7]: 67%; half-life [8]: 180 min; CL/F [9]: 1.6 mL/min/kg; Activity (Albumin): > 99%

Second part, led by results:

Stability [1] | Ki [2] | Ki [3] | bioavailability [4] | concentration at 24 h [5] | SMILES | further results
Unstable | – | – | – | – | CC(OCC(=O)C(C)C)OC(=O)c1cc(-c2ccc(C3CCNCC3)cc2)c2ccc(-c3ccc(C(F)(F)F)cc3)cc2c1 (stereo not drawn) | –
– | 1.9 nM | 35 nM | 5% | 680 nM | O=C(O)c1cc(-c2ccc(C3CCNCC3)cc2)c2ccc(-c3ccc(C(F)(F)F)cc3)cc2c1 [PPTN] | AUC at 24 h [6]: 23 µM·h
Unstable | – | – | – | – | CC(=O)OCOC(=O)c1cc(-c2ccc(C3CCNCC3)cc2)c2ccc(-c3ccc(C(F)(F)F)cc3)cc2c1 | –
Unstable | – | – | 67% | 2280 nM | CN(C)C(=O)COC(=O)c1cc(-c2ccc(C3CCNCC3)cc2)c2ccc(-c3ccc(C(F)(F)F)cc3)cc2c1 | AUC (Mus musculus): 54 µM·h
